Assay outcomes: PubChem, several laboratories
Rows were chosen to be rich in hits. Some 2.2% of all compounds tested hit in one or more screens of this group.
C8 TRAIL sens – viability loss with TRAIL in NB7+C8 cells, primary screen, TRAIL sensitizer project, cell-based, ATPlite luminescence; actives 1% (n = 360,000); inhibition (viability loss, TRAIL sensitization), % at 10 µM;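 active means compounds causing at least 50% loss of cell viability in the single-dose screen, relative to plate controls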
FLuc stim CS – FLuc activators, initial screening, artefact control for FLuc-dependent activation tests, biochemical, ATPlite luminescence; Luciferin 4-monooxygenase (Photinus pyralis), P08659; ATPlite luciferase biochemical, 10 min; 0 = ATP-free wells, 1 = DMSO control; activation factor at 10 µM; 200,000 tested, under 10 active; AID 1027, 2008;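 active means luciferase activation factor, scaled between plate controls, of at least 2 with compound at 10 µM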
Target sequence (P08659 whole entry, looked up): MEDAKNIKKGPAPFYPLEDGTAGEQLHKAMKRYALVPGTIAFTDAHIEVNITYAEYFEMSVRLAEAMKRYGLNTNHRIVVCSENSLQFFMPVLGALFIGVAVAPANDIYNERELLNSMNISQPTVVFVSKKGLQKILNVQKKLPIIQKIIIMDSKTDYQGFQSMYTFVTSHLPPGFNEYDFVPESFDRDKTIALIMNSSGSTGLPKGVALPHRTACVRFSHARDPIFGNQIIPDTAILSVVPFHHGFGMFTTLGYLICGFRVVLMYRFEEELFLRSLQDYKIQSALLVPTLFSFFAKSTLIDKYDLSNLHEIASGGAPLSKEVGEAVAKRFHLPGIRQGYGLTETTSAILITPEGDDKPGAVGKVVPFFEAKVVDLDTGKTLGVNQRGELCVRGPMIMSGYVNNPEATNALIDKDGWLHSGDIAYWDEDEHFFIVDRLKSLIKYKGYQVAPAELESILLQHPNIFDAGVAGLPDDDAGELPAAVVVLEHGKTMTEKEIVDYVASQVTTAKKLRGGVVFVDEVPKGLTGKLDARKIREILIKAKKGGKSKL
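System: luciferase plus luciferin reagent, cell-free; medium: PBS as buffer for the ATP substrate; dosing: test compounds dosed from 2 mM stocks in 100% DMSO; timing: 10 min post-reagent at room temperature; measured by: luminescence measurement of luciferase light output; evaluation: luciferase activation, seen as luminescence increase over controls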
STAT3 inh – IL-6 driven STAT3 reporter inhibitors, primary screen, U3A cells, luciferase, luminescence, MLSCN library; IL-6 STAT3-luciferase reporter; host cell line lacks STAT1; inhibition, % at 5.5 µM; actives 0.89% (n = 190,000); AID 862, 2007;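 active means inhibition above the mean inhibition across all screened compounds plus 3 SD, cut at about 44% in these data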;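 further: 0% = DMSO only wells and 100% = 100 µM nifuroxazide control wells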
HSP90 inh – HSP90 inhibitors, primary screen, cell lysate, luminescence | Rabbit reticulocyte lysate, luciferase refolding luminescence, 3 h | inhibition, % at 5.6 µM | actives 0.91% (n = 290,000) | AID 1789, 2009;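 active means inhibition above the screen-wide mean plus 3 SD, computed separately per campaign, cut at about 16% in these data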;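 further: 0% = DMSO wells and 100% = 60 µM geldanamycin wells; inhibitors lower the luminescence because luciferase stays unfolded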
FLuc inh counter – firefly luciferase enzyme inhibitors, primary screen, artefact control for luciferase-based inhibitor screens, biochemical, luminescence, ATPLite. inhibition, % at 10 µM. actives 1.5% (n = 200,000). 10 min. AID 1006, 2008. Luciferin 4-monooxygenase (Photinus pyralis), P08659;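 active means inhibition above about 50% when tested at 10 µM, limit read from the data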
PPC-1+TRAIL kill – compounds killing PPC-1 cancer cells with TRAIL present, primary screen, TRAIL potentiator project, ATPLite luminescence, uHTS | PPC-1 cells + TRAIL, ATPLite viability luminescence | cell killing (% activity), % at 4 µM or 5 µM | actives 0.41% (n = 220,000);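 active means cell killing above 50% in the first pass at 4 µM, then a duplicate retest at 5 µM averaging 50% or more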;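 further: plate controls were cells with TRAIL plus DMSO for no effect and medium-only wells lacking cells for full effect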
HSP90 inh confirm – HSP90 inhibitors, confirmation, cell lysate, luminescence; shares compounds with HSP90 inh; actives 64% (n = 2,300); AID 1846, 2009; rabbit reticulocyte lysate, luciferase refolding luminescence, 3 h; inhibition, % at 5.9 µM; in the data active means inhibition above about 18%;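 further: 0% = vehicle wells and 100% = reference inhibitor wells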
FLuc counter – firefly luciferase inhibitors, HSP90 counter-screen, confirmation, artefact control for HSP90 inhibitor project, biochemical, luminescence, triplicate; shares compounds with HSP90 inh; purified native firefly luciferase; inhibition, % at 5.9 µM; actives 48% (n = 2,300); AID 1847, 2009;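 active means inhibition above the mean inhibition of all tested sample wells plus 3 SD, cut at about 10% in these data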;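 further: 0% = DMSO with luciferase and 100% = wells lacking luciferase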
Active calls of the source: *; . = no result given.

SMILES | C8 TRAIL sens | FLuc stim CS | STAT3 inh | HSP90 inh | FLuc inh counter | PPC-1+TRAIL kill | HSP90 inh confirm | FLuc counter
COC(=O)[C@]12CCCCC=C1N(CCc1ccc(OC)c(OC)c1)C(=O)[C@H](CC(=O)N1CCCCC1)C2 | -3 | . | . | . | . | . | . | .
CC1CCN(c2nc3ccc(C(=O)N4CCN(Cc5ccccc5)CC4)cc3s2)CC1 | 10 | 1 | 11 | 70* | -5 | 7 | 65* | 10*
COc1ccccc1CN(CC(=O)NCc1ccc(F)cc1)C(=O)c1csnn1 | 4 | . | . | 0 | . | . | . | .
COC(=O)c1ccc(COc2ccc(C(C)(C)C)cc2)o1 | 4 | . | . | 29* | . | . | 35* | -20
COc1cccc(CC(=O)Nc2nc3ccccc3[nH]2)c1 | 40 | 1 | 2 | -2 | -2 | 11 | . | .
Cc1ccccc1OCC(=O)N(CC(C)C)c1c(N)n(CC(C)C)c(=O)[nH]c1=O | -12 | . | . | 45* | . | 23 | -2 | -2
C/C(=N\Nc1nc(C(C)(C)C)cs1)c1ccccc1 | 9 | . | . | -6 | . | . | . | .
CN1N=C2c3ccccc3CCC2C1c1ccc(Cl)cc1 (stereo unspecified) | -8 | . | . | 23* | . | 18 | 34* | 16*
O=C(Nc1cccc(Cl)c1Cl)c1cc(S(=O)(=O)NCCc2ccccc2)ccc1F | -3 | 1 | 6 | 0 | -1 | -7 | . | .
COCCn1c(C)cc(C(=O)COC(=O)c2ccc(NC(=O)CC#N)cc2)c1C | 9 | 0.9 | -3 | 19* | 5 | 10 | 10 | 14*
CN1N=C2c3ccccc3CCC2C1c1ccc(F)cc1 (stereo unspecified) | 0 | . | . | 6 | . | 13 | . | .
Cc1oc(-c2ccc3c(c2)OCCO3)cc1C(=O)NC(CCC(=O)O)C(=O)O (stereo unspecified) | -24 | 1 | -4 | 64* | -1 | 4 | 77* | 33*
CC(C)(C)c1ccc(C(=O)O/N=C(\N)c2ccccc2)cc1 | 93* | . | . | 69* | . | . | 25* | 20*
CC(C)c1nnc(NC(=O)c2nc(S(=O)(=O)Cc3ccccc3F)ncc2Cl)s1 | . | . | . | -2 | . | . | . | .
Nc1ccc(Cc2ccc(N)c(O)c2)cc1O | -7 | 1 | 8 | 24* | 3 | 3 | 14 | -6
CCCNC(=O)c1ccc(COc2ccc(Cl)cc2)o1 | -3 | . | . | 9 | . | . | . | .
Cc1ccc(NC(=O)C2CCN(c3ncnc4c3nc3n4CCCCC3)CC2)nc1 | 0 | . | . | 34* | . | . | -10 | -22
Cc1cc(NS(=O)(=O)c2ccc(Nc3nc(-c4sc(NC(=O)c5ccccc5)nc4C)cs3)cc2)no1 | . | 1 | 18 | 33* | -2 | 10 | 14 | -8
Cc1cccc(C)c1OCC(=O)Nc1cccc(C(=O)O)c1 | 2 | 1 | 34 | 23* | 1 | 20 | 36* | 30*
COc1ccc(NC(=O)N2CCCC(c3nc(-c4ccc(C(C)C)cc4)no3)C2)cc1 (stereo unspecified) | 21 | 0.9 | 9 | 65* | 7 | 0 | 1 | -13
COc1ccc(NC2=C(C(C)=O)C(c3ccc(OC)cc3)C(C(C)=O)C(C)(O)C2)cc1 (stereo unspecified) | -20 | 1.1 | 7 | 31* | -6 | -1 | 4 | 1
COc1ccc(N/C=C/C(=O)c2ccccc2)cc1 | 71* | . | . | 54* | . | . | 88* | 81*
CCOc1ccccc1/C=N/Nc1ccnc(=O)[nH]1 | 1 | . | . | -1 | . | . | . | .
O=C(Cn1c(CO)nc2ccccc21)Nc1ccc2c(c1)OCCCO2 | 14 | . | . | . | . | . | . | .
O=C(Cc1cccs1)NCCn1ccc2ccccc21 | -16 | 1 | -4 | -3 | -5 | 22 | . | .
SMILES | C8 TRAIL sens | FLuc stim CS | STAT3 inh | HSP90 inh | FLuc inh counter | PPC-1+TRAIL kill | HSP90 inh confirm | FLuc counter
COc1cccc(-c2nc(SC)nc3sc(C(=O)NC(C)(C)C)c(N)c23)c1 | -23 | . | . | . | . | . | . | .
COc1cccc2oc3cc(C#CC4(O)CCCCC4)ccc3c(=O)c12 | 72* | . | . | 26* | . | . | 30* | 19*
CCC(C)[C@@H](CN)NCC1(c2ccccc2)CC1 (stereo partly specified) | 6 | . | . | . | . | . | . | .
Cc1cc(C(=O)COC(=O)c2ccccc2NCCO)c(C)n1CC1CCCO1 (stereo unspecified) | 42 | . | . | 53* | . | . | 23* | -8
O=C(CSC(=S)N1CCSCC1)c1ccc(Cl)cc1 | -1 | 0.7 | 19 | -4 | 31 | 22 | . | .
CC(=O)c1c(C)oc2c1C(=O)c1ccccc1C2=O | 39 | 1.1 | 25 | 2 | -10 | 8 | . | .
Cc1[nH]c2ccccc2c1C(=O)NS(=O)(=O)Nc1ccc(Cl)cc1 | 1 | 1.1 | -5 | 18* | -5 | 2 | 1 | -2
COc1ccc(-c2cnnc(N/N=C/c3ccc(C)o3)n2)cc1 | -17 | 1 | 3 | 1 | 4 | -5 | . | .
Cc1cc(C(=O)CN2C(=O)c3ccccc3S2(=O)=O)c(C)n1C(C)C | 27 | . | . | . | . | . | . | .
COCCN(C(=O)c1cccc(-n2cnnn2)c1)c1c(N)n(CC(C)C)c(=O)[nH]c1=O | 1 | . | . | . | . | . | . | .
CCOC(=O)N1CCN(C(=S)Nc2cccc(C)c2)CC1 | -4 | 1.1 | 1 | -1 | -7 | -11 | . | .
CC(=O)C1CCC2C3CCC4CC(=O)CCC4(C)C3C=CC12C (stereo unspecified) | -19 | . | . | . | . | . | . | .
CCCCNC(=O)C1CCCN1C(=O)Nc1ccccc1 (stereo unspecified) | -7 | 1.1 | -3 | -2 | -7 | 7 | . | .
CN(C)c1ccc(N=Nc2nc3ccccc3n2C)cc1 | 95* | . | . | 21* | . | 5 | 19* | 93*
O=C(O)c1ccc(-c2nnc(-c3ccccc3)o2)cc1 | -8 | . | . | 58* | . | . | 58* | 14*
